STAT1 activator: STAT1 signaling activators, primary screen, cell-based, HTS, luciferase reporter; NIH 3T3 STAT1-luciferase reporter, IFN-gamma, luminescence; 100% = IFN-gamma alone, no compound; activation (% of control), % at 5.5 µM; hit rate 2.6% among 200,000; AID 932, 2007;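 active = activation above the screen-wide mean activation plus 3 SD, cut at about 130% in these data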
APP 5'UTR act: activators of APP 5'UTR luciferase reporter, primary screen, SH-SY5Y cells | SH-SY5Y APP 5'UTR luciferase reporter, luminescence; zero percent = DMSO vehicle wells | activation, % at 2 µM | hit rate 1% among 190,000 | AID 1276, 2008;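 active = activation above a set limit, based on mean plus 3 SD of controls, cut at about 140% in these data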
STAT3 activator: IL-6 driven STAT3 reporter potentiators, primary screen, U3A cells, luciferase, luminescence, MLSCN library; IL-6 STAT3-luciferase reporter; 100% = signal with IL-6 EC80 alone; AID 871, 2007; hit rate 0.91% among 190,000; activation (% of control), % at 5.6 µM;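 active = activation above the screen-wide mean of compound activation plus 3 SD, cut at about 130% in these data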
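Material: human U3A cells carrying STAT3-luciferase construct. Measured by: reporter luminescence signal. Timing: compound 1 h, then IL-6 6 h at 37 °C.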
STAT3 inh: IL-6 driven STAT3 reporter inhibitors, primary screen, U3A cells, luciferase, luminescence, MLSCN library | IL-6 STAT3-luciferase reporter; host cell line lacks STAT1 | AID 862, 2007 | hit rate 0.89% among 190,000 | inhibition, % at 5.5 µM;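 active = inhibition above the mean inhibition across all screened compounds plus 3 SD, cut at about 44% in these data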
NF-kB neuron act: activators of NF-kB expression in neurons, primary screen, cell-based, HTS; human neuronal cells, NF-kB reporter expression; active compounds read high; fold change at 12.5 µM; hit rate 1.6% among 190,000; AID 1239, 2008; in the data active = fold change above about 3.3
STAT1 inh: STAT1 signaling inhibitors, primary screen, cell-based, HTS, luciferase reporter; inhibition, % at 5.5 µM; hit rate 0.35% among 200,000; NIH 3T3 STAT1-luciferase reporter, IFN-gamma, luminescence;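 active = inhibition above a set limit, the mean inhibition across all tested compounds plus 3 SD, cut at about 34% in these data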
Each line names hits and unclear results; the compound was inactive in the other large screens. Hits are enriched below; roughly 5.1% of the tested compounds scored in any of these assays.

Cc1ccc(OCC(=O)NC(=S)Nc2cccc(NC(=O)c3ccc(Cl)cc3Cl)c2)cc1	none
CCN1CC(CN(C)Cc2nc(-c3cccs3)no2)CC1=O (centres undefined)	none
CN(C)c1ccc(NC(=S)c2ccccn2)cc1	STAT3 inh 97.9, STAT1 inh 68.3
CN1C(=O)/C(=C2/C=CC=CN2C)OC1=S	none
Cc1cccc(NC(=O)/C=C/c2cccs2)n1	STAT1 activator 149, APP 5'UTR act 170, NF-kB neuron act 5
Clc1ccc(N/N=C/c2ccncc2)cc1Cl	none
CCCCCCCOc1ccc(OC(=O)c2cccnc2)cc1	NF-kB neuron act 11
CC(=O)c1cc(N2CCOCC2)ccc1[N+](=O)[O-]	NF-kB neuron act 5.62
Cc1cccc2c1-c1sc(C(=O)Nc3cccc([N+](=O)[O-])c3C)cc1CO2	none
CCOC(=O)c1sc(N/N=C/c2cccc(C)c2)nc1C	STAT1 activator 129.9
O=C(COC(=O)C1CC(=O)N(Cc2ccccc2)C1)Nc1ccc(Cl)cc1F (centres undefined)	none
CCc1nc2cc3sc(CC)nc3cc2s1	STAT1 activator 147.8
CCOC(=O)CNc1c(-c2ccc(F)cc2)nc2cnccn12	none
Oc1c(N=Nc2ccccn2)ccc2ccccc12	NF-kB neuron act 3.56
O=C(NCc1ccccc1)c1noc2c1CCCCC2	STAT1 activator 130.1
COc1ccccc1NC(=O)/C=C/c1ccc2c(c1)OCO2	STAT1 activator 134
O=C(Nc1nc2ccccc2s1)c1cc2c(s1)-c1ccccc1OC2	none
COC(=O)CSc1nc2ccccc2o1	none
CCOc1cc(C2NN=C(c3ccc(C)cc3)S2)ccc1O (centres undefined)	STAT1 activator 136.0, NF-kB neuron act 4.8
O=C(CNC(=O)c1cccc(F)c1)N/N=C/C=C/c1ccccc1	none
O=C(c1ccco1)N1CCc2ccccc21	STAT1 activator 133.6
COc1ccccc1C1CC(c2cccs2)=Nc2ccccc2S1 (centres undefined)	APP 5'UTR act 146.0, STAT3 activator 133.1
Cc1ccc(Nc2ncccc2C(N)=O)cc1	none
O=S(=O)(NCc1cc(-c2ccccc2Cl)no1)c1ccccc1	none
Nc1c(C(=O)N2CCOCC2)sc2nc3c(cc12)CCC3	NF-kB neuron act 3.4
Nc1nc(CSc2n[nH]c(-c3ccccc3)n2)nc(Nc2ccccc2)n1	none
Cc1cc(C(=O)CCl)c(C)n1CCc1ccccc1	none
CCC(=O)Nc1cnc(NC(=O)c2cccc(F)c2)cc1C	STAT1 activator 142.2
O=C(NCCNC1CCN(Cc2ccccc2)CC1)c1cccs1	none
CN(CC(=O)NCc1ccccn1)S(=O)(=O)c1ccc2ccccc2c1	none
Clc1ccc(-n2cc(COCc3ccccc3)nn2)cc1	APP 5'UTR act 170, NF-kB neuron act 4.1
Fc1ccc(-c2nc3c(Cl)cc(C(F)(F)F)cn3c2Cl)cc1	STAT3 activator 134.3
O=C(/C=C\c1ccc(-c2cccc([N+](=O)[O-])c2)o1)N1CCOCC1	STAT1 activator 129
Clc1ccc(-c2nnc(Sc3nc4ccccc4o3)c3ccccc23)cc1	NF-kB neuron act 4.18
NC(=O)c1ccccc1NC(=O)/C=C/c1cccc(Cl)c1	STAT1 activator 131
Cc1ccc(OC(=O)CCC(=O)N2CCc3ccccc32)cc1	none
CC(=O)Nc1ccc(S(=O)(=O)Oc2cccc(N3C(=O)C4CC=CCC4C3=O)c2)cc1 (centres undefined)	none
CCN(CC)c1ccc(C=Nc2ccc(N(C)C)cc2)c(O)c1	STAT1 activator 130
C=CCNC(=O)c1c(Cl)cnn1-c1ccc(C)cc1	STAT1 activator 138.7
C/C(=N\NC(=O)c1ccccn1)c1ccc(C(=O)O)s1	STAT1 activator 132.9
CCc1ccccc1OCC(=O)Nc1ccc(S(N)(=O)=O)cc1	none
CCn1c(SCC(=O)NCc2ccco2)nc2ccccc2c1=O	none
CC1=NN(c2ccc([N+](=O)[O-])cc2)C(=O)/C1=C\N(C)C	none
COc1ccc(C(=O)NNC(=O)Cn2nnc(-c3ccc(OC)c(OC)c3)n2)cc1	none
NNC(=O)CN1CCCc2ccccc21	STAT1 activator 148
NS(=O)(=O)c1ccc(NC(=O)/C=C/c2cn(-c3ccccc3)nc2-c2cccc(Cl)c2)cc1	none
O=C(Nc1nc2ccccc2[nH]1)c1ccccc1[N+](=O)[O-]	STAT1 activator 136.3
CCn1c(-c2cccnc2Cl)nc2ccccc21	none
O=C(CNC(=O)c1cccs1)c1ccc(F)cc1	APP 5'UTR act 158, NF-kB neuron act 4
CC(=O)Nc1ccc(-c2cn3ccsc3n2)cc1	STAT1 activator 136.3, NF-kB neuron act 3.38
Nc1ccc(Sc2ccc([N+](=O)[O-])cc2)cc1	none
COc1cccc(/C=C2\N=C(c3c(-c4ccccc4)noc3C)OC2=O)c1OC	none
O=C(NCCCN1CCOCC1)c1cc2ccccc2oc1=O	none
O=C1CC(c2ccco2)CC2=C1C1c3ccccc3C(=O)N1c1ccccc1N2 (centres undefined)	NF-kB neuron act 8.4
O=C(c1cccn2c(=O)c3cc(Br)ccc3nc12)N1CCN(c2ccccn2)CC1	none
O=S(=O)(c1ccc(Cl)cc1)c1snnc1-c1ccccc1	NF-kB neuron act 6.37
COc1ccc(C2=C(Nc3ccc(C)cc3)c3ccccc3C2=O)cc1	none
CC1CCCN(c2ccc3nc4ccccc4c(=O)n3n2)C1 (centres undefined)	APP 5'UTR act 175, STAT3 inh 76, STAT1 inh 51
O=C(O)Cc1ccc(NS(=O)(=O)c2ccccc2Br)cc1	none
Nc1c(C(=O)N2CCCC2)sc2nc3c(cc12)CCCCCC3	STAT1 activator 147
Oc1ccc(/C=C/c2cc(O)cc(O)c2)cc1	APP 5'UTR act 150.8, NF-kB neuron act 22.6
O=C(Nc1ccc(F)cc1)C1CCCCC1	none
Cc1c(C(C)C)c(=O)n(-c2ccc(S(=O)(=O)N3CCOCC3)cc2)n1C	none
Cc1nnc(N2CCc3ccccc3C2)[nH]c1=O	none
Cc1cccc(NC(=O)CC2SC(=O)N(c3ccccc3)C2=O)c1 (centres undefined)	none
O=C(O)COn1c(-c2ccccc2)nc2ccc([N+](=O)[O-])cc21	STAT1 activator 143.0
Cc1ccc(/C=C/C(=O)c2c(C)nc3ccccn23)cc1	STAT1 activator 146.9, APP 5'UTR act 195.6, NF-kB neuron act 3.59
[O-]/[N+](=C/c1ccc(F)cc1)c1ccc(Cl)cc1	NF-kB neuron act 3.98
Cc1nc2ccc(NC(=O)c3ccc(Cl)s3)cc2s1	STAT1 activator 146
